Screens (PubChem)
The entries come from a sample that favours hits as a whole.
XBP1 UPR activ = activators of adaptive XBP1 UPR arm, primary screen, cell-based, CHO-XBP1 luciferase reporter, luminescence, uHTS; IRE1-XBP1 UPR activation; percent of tunicamycin response, DMSO as zero; activation, % at 20 µM; hit rate 0.33% among 330,000;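 active = versus positive control, 20 µM dose yields 30% or more activation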
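Material: IRE1-XBP1 luciferase reporter CHO line / Quantity: one thousand reporter cells per well / Buffer or medium: F12 with 10% serum / Compound: 20 µM single concentration, DMSO 1% / Times: 6 h treatment, 37 °C / Detection: Steady-Glo luciferase glow luminescence, 10 min after reagent addition / Benchmarks: tunicamycin high, DMSO low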
Dynein cargo inh = inhibitors of GR-EGFP nuclear translocation, primary screen, dynein cargo transport inhibitor project, imaging, high-content, 3617.4 mouse cells. test concentration mostly 20 µM; stimulated with dexamethasone, 1 µM; stronger effect = lower value. z-score, hits read low. hit rate 0.47% among 220,000;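 active = plate z-score of nuclear minus cytoplasmic receptor signal below a set negative limit, without overly bright fluorescence or cell loss, cut at about -3.5 in these data, passing the limit was not always enough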;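 note: z-score of nuclear minus cytoplasmic ring GR-EGFP intensity difference per well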
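medium = tetracycline-free induction medium containing charcoal-stripped FBS | probe or stimulus = dexamethasone, 1.0 µM final | timing = 48 h induction, then 1 h compound, then 30 min agonist, 37 °C | detection = automated 10x imaging of fixed Hoechst-stained cells | read-out basis = nuclear versus cytoplasmic GR-EGFP signal, averaged per well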
L major viab = Leishmania major promastigote growth inhibition, primary screen; AID 1063, 2008; hit rate 9% among 200,000; Leishmania major promastigotes, resazurin fluorescence viability; inhibition, % at 10 µM; in the data active = inhibition above about 50%;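 note: promastigotes grown with compound for 44 hours at 28 °C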
CHOP UPR activ = activators of apoptotic CHOP UPR arm, primary screen, cell-based, CHO-CHOP luciferase reporter, luminescence, uHTS. UPR activation; percent of tunicamycin response over DMSO baseline. activation, % at 10 µM. hit rate 0.34% among 330,000;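 active = at 10 µM dose, activation of 40% or more, normalized to positive control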
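System: CHO CHOP reporter cells. Amount: 500 cells per well. Buffer or medium: F12 medium, 10% FBS. Compound dosing: one dose, 10 µM in 0.5% DMSO. Incubation: 6 h compound exposure at 37 °C after overnight seeding. Technique: Steady-Glo luciferase luminescence. Benchmarks: tunicamycin and DMSO controls.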
T cruzi repl = inhibitors of intracellular T. cruzi growth, primary screen, luminescence, NIH3T3 host cells. T. cruzi beta-gal in NIH3T3, 90 h. inhibition, % (concentration not given with the values). hit rate 1.4% among 300,000. AID 1885, 2009;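 active = mean inhibition across valid replicates above about 55%, limit read from the data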;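 note: signal also drops with host cell toxicity which is not excluded here; higher percent means less beta-gal luminescence so fewer parasites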
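compound dosing = single 50 nL compound addition per well in DMSO | material = NIH/3T3 host cells with β-galactosidase reporter T. cruzi | input = 5,000 host fibroblasts per well | timing = ≥90 h infection period, 3 h prior cell attachment | read-out basis = percent inhibition of parasite-derived β-gal signal | detection = GalScreen β-gal luminescence, detergent lysis, 60 min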
CHOP inhibitor = inhibitors of CHOP promoter induction, primary screen, cell-based, unfolded protein response, luciferase reporter. CHO-K1 CHOP-promoter luciferase, tunicamycin-induced, 15-18 h. inhibition, % at 10 µM. hit rate 3.8% among 220,000. AID 2732, 2010;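 active = compounds that reduced the stress-induced luciferase reporter signal by more than about 70% of percent inhibition, limit read from the data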
UPR XBP1 confirm = IRE1-XBP1 UPR arm activators, confirmation, cell-based, CHO-XBP1 luciferase reporter, luminescence, single concentration. shares compounds with XBP1 UPR activ. activation, % at 20 µM. hit rate 63% among 1,000. AID 485299, 2010;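 active = reporter signal at least 30% of the positive control's activation in two or more of four replicate wells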
Numbers stand for hits; 0 = inactive; - = no result given.

SMILES	XBP1 UPR activ	Dynein cargo inh	L major viab	CHOP UPR activ	T cruzi repl	CHOP inhibitor	UPR XBP1 confirm
O=C(c1ccccc1)c1ccc(O)cc1O	0	0	0	0	0	0	-
COc1ccc2nc(C)cc(SCC(=O)N/N=C/c3cccc4ccccc34)c2c1	79.8	0	0	0	0	0	125.9
Cc1ccc(NC(=O)NNS(=O)(=O)c2ccc(Br)cc2)cc1	0	0	0	0	0	0	-
COc1ccc(N(C(=O)c2ccco2)C(C(=O)NC2CCCC2)c2ccc(N3CCOCC3)cc2)c(OC)c1 (stereo unspecified)	0	-	-	0	0	-	-
COc1cc([C@H]2c3c(cc(OC)c(O)c3OC)C[C@@H](CO)[C@@H]2CO[C@@H]2O[C@H](CO)[C@@H](O)[C@H](O)[C@H]2O)cc(OC)c1O	0	-	-	0	-	-	-
NC1=NC[C@@H](CC2CCCCC2)N1CCc1cc(C(F)(F)F)cc(C(F)(F)F)c1	49.0	-	-	0	-	-	54.9
O=[N+]([O-])c1ccc(-c2ccc(/C=N/Nc3nc(NCc4ccccc4)nc(N4CCOCC4)n3)o2)cc1	46.7	0	0	0	0	0	0
CCCSCCCNC(=O)c1ccc(C)c(NC(=O)C2=C(C)OCCS2)c1	0	-	-	0	0	-	-
Cc1onc(-c2ccccc2Cl)c1C(=O)N[C@@H](C)c1ccccc1	0	-	-	0	0	-	-
O=C1NC(=S)N/C1=C\C=C\c1ccccc1	39.1	0	-	0	0	0	0
Cc1ccc2nc(-c3ccccc3)cc(C(=O)NCC(c3ccco3)N(C)C)c2c1 (stereo unspecified)	0	-	-	0	0	-	-
COc1ccc(-c2cc(C(F)F)n3ncc(C(=O)Nc4ccc(C(=O)N5CCOCC5)cc4)c3n2)cc1	33.0	0	0	0	0	0	51.6
COc1ccc(N=Cc2nc(-c3ccco3)oc2O)cc1	0	0	0	0	0	0	-
